Data set [1] can be described thus: Fluorescence quenching assessed as fluorescence signal reduction at 10 uM after 10 mins. The format is physicochemical. A digest of the protocol: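 CPM (20 μM final) and CoA (5 μM final) reacted to completion in assay buffer (stable plateau, usually ~5 min); adduct solution added to wells preplated with compound; shaken 5 min, equilibrated 5 min at room temperature; fluorescence intensity read as percent signal reduction versus DMSO controls. Flagged as quencher at >20% signal reduction at 10 μM final compound.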

Data set [2] is described as follows: Fluorescence quenching in HTS buffer assessed as fluorescence signal reduction at 10 uM after 10 mins. The format is physicochemical.
Data set [3] in a line: Fluorescence quenching in HTS buffer with […] CoA assessed as fluorescence signal reduction at 10 uM after 10 mins. The format is physicochemical.
A short description of data set [4]: Chemical stability of the compound in HTS buffer assessed as GSH adduct formation measured as retention time after 5 mins by UPLC-MS analysis. The format is physicochemical. A digest of the protocol:
(§1)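 Compound (typically 0.5 mM final) incubated in HTS buffer (pH 8.0) for 5, 15 or 30 min, then reduced glutathione added (2 equiv per 1 equiv compound); aliquots analysed by UPLC–MS (BEH C18 column, ELS and 254 nm traces) 5 min after GSH addition, and the same sample re-analysed 15 min later. HTS-like conditions but 5% DMSO, no detergent.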

Data set [5] in a line: Chemical stability of the compound in HTS buffer assessed as GSH adduct formation measured as retention time after 15 mins by UPLC-MS analysis. The format is physicochemical. The following applies: 0.25 h. A digest of the protocol:
as §1

For data set [6], the target named is T1, Histone acetyltransferase p300 (Homo sapiens, UniProt Q09472). Kind of data set: Inhibition of recombinant histone acetyltransferase p300 (unknown origin) using dH3-H4 tetramer and [3H]-acetyl-CoA assessed as acetate incorporation […] by liquid scintillation counting. To be noted: read-out: IC50.
Data set [7] addresses Histone acetyltransferase GCN5 (Saccharomyces cerevisiae S288c, UniProt Q03330). In words: Inhibition of yeast histone acetyltransferase Gcn5-Ada2-Ada3 complex using tetramer and [3H]-acetyl-CoA assessed as acetate incorporation after 30 mins by liquid scintillation counting. To be noted: read-out: IC50.
A short description of data set [8]: Fluorescence quenching in HTS buffer with 20 uM 7-diethylamino-3-(4'-maleimidyl-phenyl)-4-methylcoumarin assessed as fluorescence signal reduction at 10 uM after 10 mins. The format is physicochemical.
The target in data set [9] is T2, Histone acetyltransferase RTT109 (Saccharomyces cerevisiae (strain ATCC 204508 / S288c) (Baker's yeast), UniProt Q07794).
T2 sequence (Q07794 whole entry): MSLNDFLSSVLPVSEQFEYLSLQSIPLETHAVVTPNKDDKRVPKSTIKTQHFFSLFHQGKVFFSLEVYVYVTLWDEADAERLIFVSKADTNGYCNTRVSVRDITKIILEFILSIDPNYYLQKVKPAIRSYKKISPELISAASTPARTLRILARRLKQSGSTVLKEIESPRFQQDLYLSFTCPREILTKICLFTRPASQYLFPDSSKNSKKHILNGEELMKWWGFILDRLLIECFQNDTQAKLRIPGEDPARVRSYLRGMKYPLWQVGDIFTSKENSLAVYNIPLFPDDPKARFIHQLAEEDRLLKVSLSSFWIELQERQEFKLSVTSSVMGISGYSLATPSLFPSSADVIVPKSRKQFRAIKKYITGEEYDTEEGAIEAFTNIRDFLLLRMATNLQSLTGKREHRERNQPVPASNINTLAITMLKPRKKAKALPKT
Kind of data set: Inhibition of Vps75-stimulated recombinant Saccharomyces cerevisiae histone acetyltransferase Rtt109 using Asf1-dH3-H4 as substrate assessed as coenzyme A production after 45 mins by CPM based HTS assay. Summed up:
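Recombinant Rtt109–Vps75 at 50 nM, with Asf1–dH3–H4 as substrate and acetyl-CoA as acetyl donor. Buffer contained freshly prepared 0.01% Triton X-100. The CoA product was detected by fluorescence of its CPM adduct. Plates had Z′ ≥0.5. IC50 came from a four-parameter variable-slope fit.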

The target in data set [10] is T2, Histone acetyltransferase RTT109. Kind of data set: Inhibition of Vps75-stimulated recombinant Saccharomyces cerevisiae histone acetyltransferase Rtt109 using [3H]-acetyl-CoA assessed as acetate incorporation after 30 mins by liquid scintillation counting. To be noted: read-out: IC50.
The target of data set [11] is Histone acetyltransferase GCN5 (Saccharomyces cerevisiae S288c) (UniProt Q03330). Kind of data set: Inhibition of yeast histone acetyltransferase Gcn5-Ada2-Ada3 complex using tetramer and [3H]-acetyl-CoA assessed as acetate incorporation […] by liquid scintillation counting in presence of 1 mM DTT.
Data set [12] addresses T3, Lupus La protein (Homo sapiens) (UniProt P05455).
T3 sequence (whole entry): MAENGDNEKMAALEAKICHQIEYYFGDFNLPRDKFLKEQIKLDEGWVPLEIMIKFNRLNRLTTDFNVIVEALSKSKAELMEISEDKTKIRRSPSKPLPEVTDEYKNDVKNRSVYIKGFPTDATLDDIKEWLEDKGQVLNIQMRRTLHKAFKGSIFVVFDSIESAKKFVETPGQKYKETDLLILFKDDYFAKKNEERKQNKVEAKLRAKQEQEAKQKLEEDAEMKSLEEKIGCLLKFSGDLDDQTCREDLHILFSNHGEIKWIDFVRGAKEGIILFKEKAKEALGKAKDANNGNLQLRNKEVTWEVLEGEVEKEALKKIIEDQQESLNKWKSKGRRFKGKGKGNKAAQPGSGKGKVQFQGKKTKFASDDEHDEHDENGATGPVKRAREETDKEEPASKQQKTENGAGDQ
Kind of data set: Induction of thiol reactivity with La protein (unknown origin) using […] assessed as protein reactivity by ALARM NMR. A digest of the protocol: (§2)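 ALARM NMR with recombinant La antigen expressed in E. coli Rosetta, 15N-labelled and 13C-labelled at Leu/Ile δ-methyl and Val γ-methyl groups; protein pre-reduced with 20 mM DTT then dialysed DTT-free under N2.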

Data set [13] concerns the target T3, Lupus La protein (Homo sapiens). In words: Induction of thiol reactivity with La protein (unknown origin) using […] assessed as protein reactivity by ALARM NMR in presence of 20 mM DTT. Summed up:
as §2

Data set [14] concerns the target T1, Histone acetyltransferase p300. Kind of data set: Inhibition of recombinant histone acetyltransferase p300 (unknown origin) using dH3-H4 tetramer and [3H]-acetyl-CoA assessed as acetate incorporation after 5 mins by liquid scintillation counting in presence of 1 mM DTT.
Data set [15] concerns the target T4, Histone acetyltransferase RTT109 (Saccharomyces cerevisiae (strain ATCC 204508 / S288c) (Baker's yeast)) (UniProt Q07794).
T4 sequence (whole entry): T2 sequence (Q07794 whole entry)
In words: Inhibition of Vps75-stimulated recombinant Saccharomyces cerevisiae histone acetyltransferase Rtt109 assessed as H3K56 acetylated product at […] after 45 mins by Slot bolt inhibiton assay.

Data set [16] deals with T4, Histone acetyltransferase RTT109 (Saccharomyces cerevisiae (strain ATCC 204508 / S288c) (Baker's yeast)). Kind of data set: Inhibition of Vps75-stimulated recombinant Saccharomyces cerevisiae histone acetyltransferase Rtt109 assessed as H3K27 acetylated product at […] after 45 mins by Slot bolt inhibiton assay.
For data set [17] the target is unchanged. In words: Inhibition of Vps75-stimulated recombinant Saccharomyces cerevisiae histone acetyltransferase Rtt109 using [3H]-acetyl-CoA assessed as acetate incorporation […] by liquid scintillation counting in presence of 1 mM DTT.
Data set [18] is described as follows: Chemical stability of the compound in HTS buffer assessed as GSH adduct formation by UPLC-MS analysis. The format is physicochemical. A digest of the protocol:
as §1

The source made the active and inactive calls. Unless noted, the calls are words filed in the database; no cut-off is given here.

T1 sequence (Q09472 whole entry): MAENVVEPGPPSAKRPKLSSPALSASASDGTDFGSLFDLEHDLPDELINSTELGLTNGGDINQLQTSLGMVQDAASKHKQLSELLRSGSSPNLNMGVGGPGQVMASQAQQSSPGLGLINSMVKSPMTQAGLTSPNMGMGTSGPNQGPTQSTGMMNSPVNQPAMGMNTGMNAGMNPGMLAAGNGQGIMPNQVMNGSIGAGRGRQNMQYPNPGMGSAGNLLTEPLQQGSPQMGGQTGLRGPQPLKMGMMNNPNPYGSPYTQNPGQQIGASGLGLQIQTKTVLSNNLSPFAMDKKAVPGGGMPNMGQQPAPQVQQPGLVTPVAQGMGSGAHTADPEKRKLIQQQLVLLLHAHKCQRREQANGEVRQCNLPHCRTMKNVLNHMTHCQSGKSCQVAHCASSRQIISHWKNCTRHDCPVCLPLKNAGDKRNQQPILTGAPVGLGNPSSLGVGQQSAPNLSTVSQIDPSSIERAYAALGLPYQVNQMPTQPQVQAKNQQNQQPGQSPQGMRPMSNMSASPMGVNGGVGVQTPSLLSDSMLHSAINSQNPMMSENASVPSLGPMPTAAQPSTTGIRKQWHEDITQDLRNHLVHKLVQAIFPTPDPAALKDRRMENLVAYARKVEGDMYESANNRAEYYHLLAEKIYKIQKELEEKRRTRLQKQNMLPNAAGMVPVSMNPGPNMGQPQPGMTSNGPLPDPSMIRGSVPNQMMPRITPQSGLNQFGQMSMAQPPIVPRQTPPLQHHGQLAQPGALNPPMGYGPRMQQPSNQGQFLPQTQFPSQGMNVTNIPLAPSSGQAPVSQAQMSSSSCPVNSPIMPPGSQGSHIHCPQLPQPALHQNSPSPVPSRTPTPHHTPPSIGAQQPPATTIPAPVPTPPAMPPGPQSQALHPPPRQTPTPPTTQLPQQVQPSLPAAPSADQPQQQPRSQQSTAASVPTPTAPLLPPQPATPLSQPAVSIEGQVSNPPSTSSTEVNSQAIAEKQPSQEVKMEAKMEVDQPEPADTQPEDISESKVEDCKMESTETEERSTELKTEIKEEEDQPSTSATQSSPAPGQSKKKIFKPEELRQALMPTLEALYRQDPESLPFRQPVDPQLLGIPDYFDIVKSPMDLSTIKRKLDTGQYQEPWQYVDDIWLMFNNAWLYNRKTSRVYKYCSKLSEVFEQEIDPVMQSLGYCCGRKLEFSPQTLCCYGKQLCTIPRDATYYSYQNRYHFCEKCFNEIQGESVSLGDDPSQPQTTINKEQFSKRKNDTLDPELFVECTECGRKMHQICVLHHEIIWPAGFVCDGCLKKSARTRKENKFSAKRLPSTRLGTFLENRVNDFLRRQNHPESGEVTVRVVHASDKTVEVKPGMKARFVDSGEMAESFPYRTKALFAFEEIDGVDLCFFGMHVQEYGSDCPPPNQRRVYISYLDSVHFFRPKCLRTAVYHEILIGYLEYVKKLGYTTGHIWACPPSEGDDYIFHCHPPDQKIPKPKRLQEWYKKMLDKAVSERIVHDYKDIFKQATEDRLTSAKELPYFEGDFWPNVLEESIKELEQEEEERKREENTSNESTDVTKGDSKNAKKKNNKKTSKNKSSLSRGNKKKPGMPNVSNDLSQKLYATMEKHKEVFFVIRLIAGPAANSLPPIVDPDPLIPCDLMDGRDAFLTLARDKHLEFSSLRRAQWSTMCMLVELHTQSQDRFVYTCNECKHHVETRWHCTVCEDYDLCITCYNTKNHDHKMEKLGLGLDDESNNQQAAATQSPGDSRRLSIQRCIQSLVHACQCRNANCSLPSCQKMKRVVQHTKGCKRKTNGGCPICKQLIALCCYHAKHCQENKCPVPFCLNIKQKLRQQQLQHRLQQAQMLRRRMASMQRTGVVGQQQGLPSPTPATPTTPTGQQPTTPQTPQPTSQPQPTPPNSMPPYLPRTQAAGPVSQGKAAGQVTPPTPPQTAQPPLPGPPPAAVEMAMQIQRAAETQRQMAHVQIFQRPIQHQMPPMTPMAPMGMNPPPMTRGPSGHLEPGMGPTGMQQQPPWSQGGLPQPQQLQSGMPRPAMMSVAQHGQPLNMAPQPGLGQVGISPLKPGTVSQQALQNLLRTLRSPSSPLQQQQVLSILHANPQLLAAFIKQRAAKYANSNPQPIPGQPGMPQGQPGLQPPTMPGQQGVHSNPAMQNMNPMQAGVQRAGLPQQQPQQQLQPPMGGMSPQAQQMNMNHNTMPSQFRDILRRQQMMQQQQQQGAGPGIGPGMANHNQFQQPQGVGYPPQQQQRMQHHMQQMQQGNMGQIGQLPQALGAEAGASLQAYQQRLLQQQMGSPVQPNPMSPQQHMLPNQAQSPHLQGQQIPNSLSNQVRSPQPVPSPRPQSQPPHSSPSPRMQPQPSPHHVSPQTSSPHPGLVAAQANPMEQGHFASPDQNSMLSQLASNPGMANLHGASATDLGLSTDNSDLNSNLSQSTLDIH
Chain of Histone acetyltransferase GCN5 (Q03330 whole entry): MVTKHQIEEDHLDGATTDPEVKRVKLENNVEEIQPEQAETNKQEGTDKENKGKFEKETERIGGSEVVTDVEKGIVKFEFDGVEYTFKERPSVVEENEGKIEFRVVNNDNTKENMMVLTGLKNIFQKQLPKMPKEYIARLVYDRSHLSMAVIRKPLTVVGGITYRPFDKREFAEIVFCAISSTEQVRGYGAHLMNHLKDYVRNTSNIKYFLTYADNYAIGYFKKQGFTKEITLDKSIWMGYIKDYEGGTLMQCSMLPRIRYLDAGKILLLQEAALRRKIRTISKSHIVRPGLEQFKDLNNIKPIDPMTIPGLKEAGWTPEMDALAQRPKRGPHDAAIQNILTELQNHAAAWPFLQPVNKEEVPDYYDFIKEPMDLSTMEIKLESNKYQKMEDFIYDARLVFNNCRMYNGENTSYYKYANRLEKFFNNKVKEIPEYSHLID
Chain of Histone acetyltransferase GCN5 (Saccharomyces cerevisiae S288c) (Q03330 whole entry): as above

Usually IC50 stands for the concentration that gives 50% inhibition. `O=S(=O)(Nc1cc(Sc2nc[nH]n2)c(O)c2ccccc12)c1ccc2ccccc2c1`: the Activity entry in data set [1], in data set [2], in data set [3] and in data set [8] was “Not Active” throughout. Besides, the Retention_time in data set [4] was 3.69 min; in [5] it was 3.28 min. For the same compound, the IC50 in [6] was determined as 510 nM; in data set [7], 2500 nM.

As to `O=C(O)CCSc1cc(NS(=O)(=O)c2ccc(Br)cc2)c2ccccc2c1O`, the IC50 entry in data set [9] is “Not Active”; in data set [10] it was 520 nM; in [6], 1000 nM; in [7], 650 nM. For the same compound, the Activity entry in data set [1] was “Not Active”; in [2], “Not Active”; in [3], “Not Active”; in data set [8], “Active”. Also, the Retention_time in [4] is listed as 3.67 min; in [5] it was 3.28 min. Moreover, the result in [11], in data set [12] and in [14] was Active. The outcome in data set [13] was inactive.

For `O=S(=O)(Nc1cc(Cl)c(O)c2ccccc12)c1ccc(Br)cc1`, the IC50 was 2500 nM in data set [9] (read-out: IC50), 1600 nM in data set [10], 1800 nM in [6] and 1200 nM in data set [7]. The outcome in [15], in data set [16], in data set [17], in [11] and in data set [14] was Active. The Activity entry in data set [1], in data set [2], in [3] and in [8] was “Not Active” each time. The Retention_time in data set [4] is listed as 3.65 min; in [5] it was 3.28 min.

For `O=S(=O)(Nc1cc(Sc2nnnn2-c2ccccc2)c(O)c2ccccc12)c1ccccc1`, the result in data set [15], in data set [16], in data set [17], in [11] and in data set [14] was Active. Also, the Activity entry in data set [1], in [2], in data set [3] and in data set [8] was “Not Active” each time. Also, the Retention_time in data set [4] is on record as 3.4 min; in data set [5] it was 3.28 min. Also, the IC50 in data set [6] came out at 3100 nM.

As to `O=C(O)CSc1cc(NS(=O)(=O)c2ccc(C(=O)O)cc2)c2ccccc2c1O`, the IC50 result is “Not Active” in data set [9], 150 nM in data set [10], 660 nM in data set [6] and 1300 nM in [7]. For the same compound, the Activity result is “Not Active” in data set [1], “Not Active” in data set [2], “Not Active” in data set [3] and “Active” in data set [8]. Moreover, the Retention_time in data set [4] is 3.27 min; in [5], 3.28 min. Moreover, the result in data set [11] and in data set [14] was Active.

With `O=[N+]([O-])c1cc(Br)c2nsnc2c1Sc1ncnc2[nH]cnc12`, the IC50 in data set [9] (read-out: IC50) amounted to 2800 nM; in data set [10] it was 3900 nM; in data set [6], 2200 nM; in data set [7], 4600 nM. Besides, the outcome in data set [15], in data set [16], in [17], in data set [11], in data set [12] and in data set [14] was Active. Besides, the Activity entry in data set [1], in data set [2], in data set [3] and in data set [8] was “Not Active” throughout. In data set [18], the Stability entry is listed as “Unstable”. In data set [13], the outcome was inactive.

With `O=C1CC(Sc2nnc(-c3ccccc3O)o2)C(=O)N1c1ccc(Br)cc1` (centres undefined), the IC50 worked out at 15000 nM in data set [9] (read-out: IC50), 3900 nM in data set [10], 3700 nM in data set [6] and 27000 nM in data set [7]. Further, the outcome in data set [15], in data set [16], in data set [17], in data set [11], in data set [12] and in [14] was Active. Moreover, the Activity result in [1], in data set [2], in data set [3] and in data set [8] was “Not Active” throughout. Moreover, the Stability entry in [18] is “Unstable”. Also, in data set [13], the outcome was inactive.

Regarding `O=S(=O)(Nc1cc(Sc2ncn[nH]2)c(O)c2ccccc12)c1ccc2ccccc2c1`, the result in [15], in [16], in data set [17], in data set [11], in data set [12] and in [14] was Active. Besides, the outcome in data set [13] was inactive.

`CNc1nc(-c2ccccc2)[n+](-c2ccccc2)s1.[Cl-]`: the result in data set [15], in [16], in data set [17], in [11], in [12] and in data set [14] was Active. Moreover, the Activity entry in [1], in data set [2], in [3] and in data set [8] was “Not Active” each time. In addition, the Stability result in data set [18] is listed as “Unstable”. The IC50 in [6] was found to be 1900 nM; in data set [7], 7500 nM. In addition, the outcome in data set [13] was inactive.
